Screens as filed in PubChem BioAssay.
Rows were chosen to be rich in hits. Some 1.6% of all compounds tested hit in one or more screens of this group.
FLuc stim CS – FLuc activators, initial screening, artefact control for FLuc-dependent activation tests, biochemical, ATPlite luminescence; 200,000 tested, under 10 active; ATPlite luciferase biochemical, 10 min; 0 = ATP-free wells, 1 = DMSO control; activation factor at 10 µM; Luciferin 4-monooxygenase (Photinus pyralis), P08659;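 active = luciferase activation factor, scaled between plate controls, of at least 2 with compound at 10 µM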
Target sequence (P08659 whole entry, looked up): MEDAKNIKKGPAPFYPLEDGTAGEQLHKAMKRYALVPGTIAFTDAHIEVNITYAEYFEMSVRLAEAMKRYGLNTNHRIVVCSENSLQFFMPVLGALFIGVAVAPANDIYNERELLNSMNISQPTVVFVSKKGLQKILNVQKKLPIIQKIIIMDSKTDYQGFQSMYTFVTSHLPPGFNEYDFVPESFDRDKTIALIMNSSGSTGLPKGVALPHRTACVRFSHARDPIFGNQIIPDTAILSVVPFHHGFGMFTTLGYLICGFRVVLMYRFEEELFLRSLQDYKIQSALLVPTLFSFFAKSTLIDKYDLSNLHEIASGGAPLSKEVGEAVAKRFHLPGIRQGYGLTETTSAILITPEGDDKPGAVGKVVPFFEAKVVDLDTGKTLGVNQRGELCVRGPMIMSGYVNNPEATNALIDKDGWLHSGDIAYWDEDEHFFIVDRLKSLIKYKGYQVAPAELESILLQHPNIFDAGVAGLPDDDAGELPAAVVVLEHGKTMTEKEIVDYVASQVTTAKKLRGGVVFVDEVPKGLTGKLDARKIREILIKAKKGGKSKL
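Assay system – cell-free luciferase reagent · Medium – PBS-based ATP solution · Dosing – test compounds dosed from 2 mM stocks in 100% DMSO · Timing – 10 min, room temperature · Technique – light output (luminescence) · Measure – luminescence gain marking luciferase activators · Controls – No-ATP low control, compound-free enzyme-plus-ATP high control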
FLuc inh counter – firefly luciferase enzyme inhibitors, primary screen, artefact control for luciferase-based inhibitor screens, biochemical, luminescence, ATPLite. Luciferin 4-monooxygenase (Photinus pyralis), P08659. 10 min. inhibition, % at 10 µM. hit rate 1.5% among 200,000. AID 1006, 2008;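 active = inhibition above about 50% when tested at 10 µM, limit read from the data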
PPC-1+TRAIL kill – compounds killing PPC-1 cancer cells with TRAIL present, primary screen, TRAIL potentiator project, ATPLite luminescence, uHTS; cell killing (% activity), % at 4 µM or 5 µM; hit rate 0.41% among 220,000; PPC-1 cells + TRAIL, ATPLite viability luminescence;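 active = cell killing above 50% in the first pass at 4 µM, then a duplicate retest at 5 µM averaging 50% or more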;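 also: plate controls were cells with TRAIL plus DMSO for no effect and medium-only wells lacking cells for full effect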
TRAIL sens C8 – viability loss with TRAIL in NB7+C8 cells, primary screen, TRAIL sensitizer project, cell-based, ATPlite luminescence. hit rate 1% among 360,000. inhibition (viability loss, TRAIL sensitization), % at 10 µM;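 active = compounds causing at least 50% loss of cell viability in the single-dose screen, relative to plate controls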
The depositor's hits bear a star.

For Cc1cccc(CC(=O)NCCS(=O)(=O)N2CCN(c3ccccc3)CC2)c1 the results were TRAIL sens C8 -1.
CCc1nnc(NC(=O)c2sc3nc4c(cc3c2N)CCCCC4)s1 was read as FLuc stim CS 0.3, FLuc inh counter 68*, PPC-1+TRAIL kill 49 and TRAIL sens C8 36.
Screening O=c1cc(C(Cl)(Cl)Cl)oc2c1ccc1ccccc12 returned FLuc stim CS 1, FLuc inh counter -2, PPC-1+TRAIL kill 17 and TRAIL sens C8 90*.
Clc1ccc(-c2cn3c(n2)-c2ccccc2C3)cc1Cl was read as FLuc stim CS 0.3, FLuc inh counter 66*, PPC-1+TRAIL kill 18 and TRAIL sens C8 44.
For CCOc1ccc(-n2nnnc2-c2nc3ccccc3s2)cc1 the results were FLuc stim CS 0.7, FLuc inh counter 34, PPC-1+TRAIL kill 19 and TRAIL sens C8 63*.
O=C(NCCC1=CCCCC1)c1ccc(=O)oc1 was read as FLuc stim CS 1, FLuc inh counter -2, PPC-1+TRAIL kill -5 and TRAIL sens C8 -10.
Screening Cc1ccc(C(=O)Nc2sc3c(c2C(=O)O)CCCCC3)o1 returned FLuc stim CS 0.1, FLuc inh counter 86*, PPC-1+TRAIL kill 34 and TRAIL sens C8 27.
Screening Cc1ccc(C)c(C(=O)Cn2ncc(Cl)c(Cl)c2=O)c1 returned FLuc stim CS 1, FLuc inh counter -4, PPC-1+TRAIL kill 26 and TRAIL sens C8 97*.
`c1ccc(-c2nn3c(C4CCCCC4)nnc3s2)nc1` gave FLuc stim CS 1, FLuc inh counter -4, PPC-1+TRAIL kill -7 and TRAIL sens C8 0.
For COC(=O)/C=C/c1ccc(OC(=O)c2ccncc2)cc1 the results were FLuc stim CS 1, FLuc inh counter 2, PPC-1+TRAIL kill -4 and TRAIL sens C8 -8.
`CS(=O)(=O)c1ncc(Cl)c(C(=O)Nc2ccc(N3CCOCC3)cc2)n1` gave FLuc stim CS 0.9, FLuc inh counter 9, PPC-1+TRAIL kill 8 and TRAIL sens C8 73*.
For CC(=O)Nc1ccc(CNc2nc3cc(-c4ccc(F)cc4)sc3c(=O)n2C)cc1 the results were TRAIL sens C8 2.
C/C(=N/NC(=O)c1ccco1)c1cccc(NC(=O)c2ccc(C)s2)c1 was read as FLuc stim CS 0.3, FLuc inh counter 69*, PPC-1+TRAIL kill 25 and TRAIL sens C8 26.
`Fc1ccc(-c2cn3ccccc3n2)cc1` gave TRAIL sens C8 28.
Screening CNc1nc(-c2ccc3c(c2)CCN3C(=O)c2ccccc2F)cs1 returned FLuc stim CS 0.4, FLuc inh counter 65*, PPC-1+TRAIL kill 25 and TRAIL sens C8 44.
`O=C(COC(=O)c1ccccc1C(=O)c1ccc(Cl)c([N+](=O)[O-])c1)NC1CCCCCC1` gave FLuc stim CS 1, FLuc inh counter 3, PPC-1+TRAIL kill 16 and TRAIL sens C8 94*.
Screening CSc1ccc(C2NC(=O)c3ccccc3N2)cc1 (centres undefined) returned TRAIL sens C8 51*.
`COc1ccc(Cl)cc1-c1nc(SCC(=O)NC2CCS(=O)(=O)C2)n[nH]1` (centres undefined) gave TRAIL sens C8 -16.
For Cc1ccccc1S(=O)(=O)Oc1cccc2c(O)cccc12 the results were TRAIL sens C8 -5.
Screening Cc1cccc(Nc2nc(-c3cccs3)cs2)n1 returned FLuc stim CS 0.7, FLuc inh counter 26, PPC-1+TRAIL kill 5 and TRAIL sens C8 8.
`Cc1cccnc1Nc1nc(-c2ccccc2)cs1` gave TRAIL sens C8 11.
Screening CCc1ccc(-c2cc3c(=O)n(CC(=O)NCCCN4CCN(C)CC4)ncn3n2)cc1 returned TRAIL sens C8 59*.
`O=c1c(Br)c(Br)cnn1-c1ccccc1` gave FLuc stim CS 1, FLuc inh counter -4, PPC-1+TRAIL kill 33 and TRAIL sens C8 97*.
